This note sets out measurements from ChEMBL document CHEMBL2385079, “Design, synthesis and pharmacological characterization of analogs of 2-aminoethyl diphenylborinate (2-APB), a known store-operated calcium channel blocker, for inhibition of TRPV6-mediated calcium transport” (Bioorg Med Chem, 2013).

Activity calls are given as the source filed them. No cut-off for these calls is given here. A value given as a limit tells only on which side of the number the result lay.

Holding throughout (format): cell-based
The target of experiment [1] is T1, Transient receptor potential cation channel subfamily V member 6 (Homo sapiens, UniProt Q9H1D0).
T1 sequence (Q9H1D0 whole entry): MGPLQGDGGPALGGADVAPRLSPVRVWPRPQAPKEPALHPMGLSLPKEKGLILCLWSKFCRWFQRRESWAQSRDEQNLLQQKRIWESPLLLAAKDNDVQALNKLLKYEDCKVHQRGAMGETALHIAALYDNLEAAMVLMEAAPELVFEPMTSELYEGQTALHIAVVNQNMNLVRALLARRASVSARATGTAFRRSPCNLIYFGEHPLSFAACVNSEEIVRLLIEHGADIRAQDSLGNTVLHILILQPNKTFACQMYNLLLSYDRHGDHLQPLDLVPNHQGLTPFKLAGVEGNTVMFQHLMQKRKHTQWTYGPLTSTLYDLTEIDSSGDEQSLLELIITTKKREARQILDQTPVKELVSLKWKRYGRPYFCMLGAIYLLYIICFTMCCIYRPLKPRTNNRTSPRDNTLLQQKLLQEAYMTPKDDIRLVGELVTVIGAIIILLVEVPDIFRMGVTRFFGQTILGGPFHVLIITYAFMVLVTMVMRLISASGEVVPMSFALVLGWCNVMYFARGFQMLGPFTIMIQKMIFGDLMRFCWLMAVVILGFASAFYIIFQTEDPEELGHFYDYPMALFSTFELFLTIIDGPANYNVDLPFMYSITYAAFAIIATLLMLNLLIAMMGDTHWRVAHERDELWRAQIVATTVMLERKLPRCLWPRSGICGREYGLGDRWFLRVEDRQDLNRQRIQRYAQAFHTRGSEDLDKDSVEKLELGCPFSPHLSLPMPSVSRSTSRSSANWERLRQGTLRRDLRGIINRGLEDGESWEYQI
The experiment in a line: Inhibition of human TRPV6 transfected in HEK293 cells assessed as inhibition of Cd2+ influx after 5 mins by FLIPR assay. The essentials:
(§1)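 HEK293 clone stably expressing RFP-tagged hTRPV6, made by Lipofectamine transfection, G418 selection and picking of red-fluorescent single-cell colonies. Cells plated at 40,000/well and used after 36 h, then loaded 1 h at 37 °C with Calcium-5 in nominally Ca2+-free Krebs buffer. After a 50 s baseline, compound is given for 5 min. Then 2 mM CaCl2 or 50 µM CdCl2 is added, and the initial rate of fluorescence increase is read by FLIPR Tetra. IC50 is the average of six independent experiments.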

The target in experiment [2] is T2, ORAI 1/2/3 (Homo sapiens, UniProt Q96D31+Q96SN7+Q9BRQ5). The experiment in a line: Inhibition of ORAl1/2/3 in HEK293 cells assessed as inhibition of Ca2+ influx after 10 mins by FLIPR assay in presence of thapsigargin. The essentials:
(§2)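 Untransfected HEK293 cells plated at 40,000 cells/well, used after 36 h and loaded 1 h at 37 °C with Calcium-5 dye in nominally Ca2+-free modified Krebs buffer (117 mM NaCl, 4.8 mM KCl, 1 mM MgCl2, 10 mM HEPES). After a 50 s baseline, compound is added together with 1 µM thapsigargin for 10 min. Ca2+ or Cd2+ is then added, and the rate of fluorescence rise is read by FLIPR Tetra (ex 470–495, em 515–575 nm). IC50 is the mean of six experiments.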

Experiment [3] concerns the target T2, ORAI 1/2/3. The experiment in a line: Inhibition of ORAl1/2/3 in HEK293 cells assessed as inhibition of Cd2+ influx after 10 mins by FLIPR assay in presence of thapsigargin. The method, boiled down:
as §2

In experiment [4] the target is T1, Transient receptor potential cation channel subfamily V member 6. The experiment in a line: Inhibition of human TRPV6 transfected in HEK293 cells assessed as inhibition of Ca2+ influx after 5 mins by FLIPR assay. The essentials:
as §1

For experiment [5], the target named is T3, Transient receptor potential cation channel subfamily V member 6 (Homo sapiens) (UniProt Q9H1D0).
T3 sequence (whole entry): T1 sequence (Q9H1D0 whole entry)
The experiment in a line: Inhibition of human TRPV6 transfected in HEK293 cells assessed as inhibition of Cd2+ influx up to 500 uM after 5 mins by FLIPR assay. The method, boiled down: as §1

Experiment [6] addresses T3, Transient receptor potential cation channel subfamily V member 6 (Homo sapiens). The experiment in a line: Inhibition of human TRPV6 transfected in HEK293 cells assessed as inhibition of Ca2+ influx up to 500 uM after 5 mins by FLIPR assay. The method, boiled down:
as §1

For orientation: IC50 means the concentration at which inhibition is half-maximal. As for `COc1ccccc1[B-]1(c2ccccc2OC)[NH2+]CCO1`, the 50% inhibitory concentration (IC50) in experiment [1] is 412 µM; at ORAI 1/2/3 [2] it was 11.6 µM; on ORAI 1/2/3 [3], 10.5 µM; in experiment [4], greater than 500 µM.
Turning to `CN(C)CCOC(c1ccccc1)c1ccccc1` [DIPHENHYDRAMINE], the inhibition result in experiment [5] and in experiment [6] was “inactive” each time. Moreover, the IC50 at ORAI 1/2/3 [2] and on ORAI 1/2/3 [3] was greater than 500 µM each time.
With `Cc1ccc(B(O)c2ccc(C)cc2)cc1`, the IC50 in experiment [1] turned out to be 29 µM; on ORAI 1/2/3 [2], 23 µM; on ORAI 1/2/3 [3], 25.9 µM; in experiment [4], 18.6 µM.
Turning to `c1ccc([B-]2(c3ccccc3)OCC[N+]23CCNCC3)cc1`, the half-maximal inhibitory concentration (IC50) came to 24.3 µM in experiment [1], 6 µM on ORAI 1/2/3 [2], 2.2 µM at ORAI 1/2/3 [3] and 15 µM in experiment [4].
As to `Brc1ccc([B-]2(c3ccccc3)[NH2+]CCO2)cc1` (stereo unspecified), the IC50 in experiment [1] was found to be 9.8 µM; at ORAI 1/2/3 [2], 3.4 µM; at ORAI 1/2/3 [3] it was 4.9 µM; in experiment [4] it was 13.2 µM.
`OB1c2ccccc2CCc2ccccc21`: the concentration for half-maximal inhibition (IC50) was greater than 500 µM in experiment [1], 33.3 µM on ORAI 1/2/3 [2], 36.4 µM on ORAI 1/2/3 [3] and greater than 500 µM in experiment [4].
With `COc1ccc([B-]2(c3ccc(OC)cc3)[NH2+]CCO2)cc1`, the IC50 in experiment [1] was 89.8 µM; on ORAI 1/2/3 [2], 12.4 µM; at ORAI 1/2/3 [3], 25.8 µM; in experiment [4], greater than 100 µM.
For `Cc1ccc([B-]2(c3ccccc3)[NH2+]CCO2)cc1` (stereo unspecified), the IC50 in experiment [1] turned out to be 12.9 µM; on ORAI 1/2/3 [2], 8.6 µM; at ORAI 1/2/3 [3] it was 2.7 µM; in experiment [4] it was 18.9 µM.
The matching figures for `Cc1ccc([B-]2(c3ccc(C)cc3)[NH2+]CCO2)cc1`: 17.1 µM, 1.6 µM, 7.4 µM and 14.4 µM.
Take `COc1ccccc1B(O)c1ccccc1OC`: the IC50 in experiment [1] is greater than 500 µM; at ORAI 1/2/3 [2], 13.2 µM; on ORAI 1/2/3 [3], 11.8 µM; in experiment [4], greater than 500 µM.
Take `OB(c1ccccc1)c1ccccc1` [DIPHENYL BORINIC ACID]: the half-maximal inhibitory concentration (IC50) came to 31.5 µM in experiment [1], 9.8 µM on ORAI 1/2/3 [2], 8.7 µM at ORAI 1/2/3 [3] and 19.1 µM in experiment [4].
The matching figures for `c1ccc([B-]2(c3ccccc3)OC[C@H]3CCC[NH+]32)cc1` (stereo partly specified): 30.6 µM, 8 µM, 10.1 µM and 18.5 µM.
With `Fc1ccc([B-]2(c3ccccc3)[NH2+]CCO2)cc1` (stereo unspecified), the IC50 stood at 33.6 µM in experiment [1], 9.3 µM at ORAI 1/2/3 [2], 9.8 µM on ORAI 1/2/3 [3] and 18.8 µM in experiment [4].
The matching figures for `C[N+]1(C)CCO[B-]1(c1ccccc1)c1ccccc1`: 19.8 µM, 8.9 µM, 5.1 µM and 63.6 µM.
The matching figures for `Cc1ccccc1[B-]1(c2ccccc2)[NH2+]CCO1` (stereo unspecified): 67.9 µM, 10 µM, 9.9 µM and 31.1 µM.
The matching figures for `c1ccc([B-]2(c3ccccc3)[NH2+]CCCO2)cc1`: 28.1 µM, 7.9 µM, 8.2 µM and 16.2 µM.
`OB(c1ccc(C(F)(F)F)cc1)c1ccc(C(F)(F)F)cc1`: the IC50 was determined as 11.2 µM in experiment [1], 7.6 µM on ORAI 1/2/3 [2], 9.5 µM on ORAI 1/2/3 [3] and 10.8 µM in experiment [4].
The matching figures for `c1ccc(B(OB(c2ccccc2)c2ccccc2)c2ccccc2)cc1`: 17.7 µM, 11.4 µM, 13.4 µM and 19.2 µM.
`c1ccc([B-]2(c3ccccc3)[NH2+]CCS2)cc1`: the IC50 in experiment [1] is 93.5 µM; on ORAI 1/2/3 [2], 51.8 µM; at ORAI 1/2/3 [3], 44.6 µM; in experiment [4] it was 127 µM.
The matching figures for `FC(F)(F)c1ccc([B-]2(c3ccc(C(F)(F)F)cc3)[NH2+]CCO2)cc1`: 13.7 µM, 2.1 µM, 3.2 µM and 16.3 µM.
On to `O=C1O[B-](c2ccccc2)(c2ccccc2)[NH2+][C@H]1Cc1c[nH]c2ccccc12`, for which the inhibition result in experiment [5] and in experiment [6] was “inactive” in each case. In addition, the IC50 on ORAI 1/2/3 [2] is 6.9 µM; at ORAI 1/2/3 [3], 14.7 µM.
On to `c1ccc([B-]2(c3ccccc3)OCc3cccc[n+]32)cc1`, for which the IC50 in experiment [1] is 41.5 µM; at ORAI 1/2/3 [2], 10.7 µM; at ORAI 1/2/3 [3], 10.2 µM; in experiment [4], 34.9 µM.
Turning to `NCCOC(c1ccccc1)c1ccccc1`, the concentration for half-maximal inhibition (IC50) in experiment [1] is greater than 500 µM; at ORAI 1/2/3 [2], 106 µM; on ORAI 1/2/3 [3] it was 184.2 µM; in experiment [4], 159 µM.
The matching figures for `CCCCc1ccc([B-]2(c3ccccc3)[NH2+]CCO2)cc1` (stereo unspecified): 12.1 µM, 3.5 µM, 2.4 µM and 14.3 µM.
Consider `OB(c1ccccc1)c1ccc(Cl)cc1`, for which the half-inhibitory concentration (IC50) in experiment [1] was found to be 12 µM; at ORAI 1/2/3 [2], 21.8 µM; at ORAI 1/2/3 [3] it was 6.4 µM; in experiment [4], 9.7 µM.
For the compound `c1ccc(-c2ccc([B-]3(c4ccccc4)[NH2+]CCO3)cc2)cc1` (stereo unspecified), the half-inhibitory concentration (IC50) turned out to be 51.3 µM in experiment [1], 13.4 µM on ORAI 1/2/3 [2], 7.7 µM at ORAI 1/2/3 [3] and 72.3 µM in experiment [4].
Take `OB(c1ccccc1)c1ccc(C(F)(F)F)cc1`: the IC50 in experiment [1] stood at 12.5 µM; in experiment [4] it was 11.3 µM.
Consider `c1ccc([B-]2(c3ccccc3)OC[C@@H]3CCC[NH+]32)cc1` (stereo partly specified), for which the IC50 was 28 µM in experiment [1], 8.9 µM at ORAI 1/2/3 [2], 10.2 µM at ORAI 1/2/3 [3] and 18.8 µM in experiment [4].
On to `CB(O)O` [METHANE BORONIC ACID], for which the inhibition result in experiment [5] and in experiment [6] was “inactive” each time. The 50% inhibitory concentration (IC50) at ORAI 1/2/3 [2] and at ORAI 1/2/3 [3] was greater than 500 µM throughout.
Turning to `OB(c1ccc(F)cc1)c1ccc(F)cc1`, the IC50 came to 61.6 µM in experiment [1], 26.6 µM at ORAI 1/2/3 [2], 17.1 µM at ORAI 1/2/3 [3] and 37.1 µM in experiment [4].
For the compound `Fc1ccc([B-]2(c3ccc(F)cc3)[NH2+]CCO2)cc1`, the IC50 in experiment [1] worked out at 14.2 µM; at ORAI 1/2/3 [2] it was 9 µM; on ORAI 1/2/3 [3] it was 5.9 µM; in experiment [4] it was 17 µM.
Consider `OC(c1ccccc1)c1ccccc1` [DIPHENYLMETHANOL], for which the inhibition result in experiment [5] and in experiment [6] was “inactive” in each case. The IC50 at ORAI 1/2/3 [2] and at ORAI 1/2/3 [3] was greater than 500 µM in each case.
